One data set is described as follows: cells. The note with it: Homo sapiens, Cancer cell lines, 48 h.
Data set [1] can be described thus: Cytotoxicity against macrophage (unknown origin) assessed as reduction in cell viability after 24 hrs by MTT assay. It counts as cell-based. To be noted: macrophages (unknown origin). The method in brief:
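Macrophages plated at 5×10⁵ cells per well with a range of compound concentrations and incubated 24 h at 37 °C, 5% CO₂. MTT (4 mg/mL stock) added for the final 4 h, plate centrifuged, supernatant removed, DMSO added, absorbance read at 570 nm. Triplicate wells per concentration, assay repeated three times; CC50 (50% viability reduction) given as mean ± SD.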
(Tetrazolium assays rely on reduction of a dye to a coloured formazan, in cell work by metabolically active cells.)

Molecules are shown by their SMILES.

What is called IC50 is the concentration that inhibits the measured activity by half. A higher IC50 goes with weaker potency. A word on the CC50: it is the concentration at which the toxic effect on the cells reaches its halfway point.

`O=C(/C=C/c1ccccc1F)NNC(=O)c1ccc2c(c1)OCCO2` showed an IC50 in “cells” of 4510 nM. Besides, the CC50 at 24 h in data set [1] was 302 µM.

In turn, `O=C(/C=C/c1ccccc1Cl)NNC(=O)c1ccc2c(c1)OCCO2` displayed an IC50 in “cells” of 4880 nM. Moreover, the CC50 at 24 h in data set [1] is 285 µM.

In the data set “cells”, `O=C(/C=C/c1ccccc1Br)NNC(=O)c1ccc2c(c1)OCCO2` had an IC50 of 2110 nM. Besides, the CC50 at 24 h in data set [1] worked out at 315 µM.

For `Cc1ccccc1/C=C/C(=O)NNC(=O)c1ccc2c(c1)OCCO2`, the IC50 in the data set “cells” was 7710 nM. Also, in data set [1], the CC50 at 24 h came to 268 µM.

`COc1ccccc1/C=C/C(=O)NNC(=O)c1ccc2c(c1)OCCO2`: in “cells”, the IC50 came out at 8060 nM. Further, the CC50 at 24 h in data set [1] came to 312 µM.

The molecule `O=C(/C=C/c1ccccc1[N+](=O)[O-])NNC(=O)c1ccc2c(c1)OCCO2` showed an IC50 in “cells” of 890 nM. The CC50 at 24 h in data set [1] amounted to 257 µM.

With `O=C(/C=C/c1cccc(F)c1)NNC(=O)c1ccc2c(c1)OCCO2`, in “cells”, the IC50 was found to be 4110 nM. Moreover, the CC50 at 24 h in data set [1] worked out at 221 µM.

In turn, `O=C(/C=C/c1cccc(Cl)c1)NNC(=O)c1ccc2c(c1)OCCO2` displayed an IC50 in the data set “cells” of 3560 nM. In data set [1], the CC50 at 24 h was 391 µM.

In “cells”, `O=C(/C=C/c1cccc(Br)c1)NNC(=O)c1ccc2c(c1)OCCO2` registered an IC50 of 3330 nM. Further, the CC50 at 24 h in data set [1] was 351 µM.

In turn, `Cc1cccc(/C=C/C(=O)NNC(=O)c2ccc3c(c2)OCCO3)c1` gave an IC50 in the data set “cells” of 2890 nM. The CC50 at 24 h in data set [1] is 281 µM.

For `COc1cccc(/C=C/C(=O)NNC(=O)c2ccc3c(c2)OCCO3)c1`, the IC50 in the data set “cells” is 170 nM. Further, the CC50 at 24 h in data set [1] stood at 398 µM.

In the data set “cells”, `O=C(/C=C/c1cccc([N+](=O)[O-])c1)NNC(=O)c1ccc2c(c1)OCCO2` displayed an IC50 of 1560 nM. Moreover, the CC50 at 24 h in data set [1] came out at 323 µM.

`O=C(/C=C/c1ccc(F)cc1)NNC(=O)c1ccc2c(c1)OCCO2` had an IC50 in the data set “cells” of 990 nM. Also, in data set [1], the CC50 at 24 h was 319 µM.

Turning to `O=C(/C=C/c1ccc(Cl)cc1)NNC(=O)c1ccc2c(c1)OCCO2`, the IC50 in “cells” is 1130 nM. Further, the CC50 at 24 h in data set [1] was 309 µM.

Regarding `O=C(/C=C/c1ccc(Br)cc1)NNC(=O)c1ccc2c(c1)OCCO2`, the IC50 in “cells” was determined as 2330 nM. For the same molecule, the CC50 at 24 h in data set [1] worked out at 259 µM.

Consider `Cc1ccc(/C=C/C(=O)NNC(=O)c2ccc3c(c2)OCCO3)cc1`, for which the IC50 in “cells” worked out at 1050 nM. Moreover, the CC50 at 24 h in data set [1] was found to be 332 µM.

`COc1ccc(/C=C/C(=O)NNC(=O)c2ccc3c(c2)OCCO3)cc1`: half-maximal inhibition in the data set “cells” (IC50) was put at 930 nM. Further, in data set [1], the CC50 at 24 h was determined as 319 µM.

In the case of `O=C(/C=C/c1ccc([N+](=O)[O-])cc1)NNC(=O)c1ccc2c(c1)OCCO2`, inhibition in the data set “cells” was half-maximal at 610 nM (IC50). In addition, in data set [1], the CC50 at 24 h turned out to be 295 µM.

The molecule `O=C(/C=C/c1ccccc1)NNC(=O)c1ccc2c(c1)OCCO2` showed an IC50 in “cells” of 550 nM. The CC50 at 24 h in data set [1] amounted to 312 µM.
